Measurements as given in ChEMBL document CHEMBL4422685, “Design, synthesis and evaluation of a series of 5-methoxy-2,3-naphthalimide derivatives as AcrB inhibitors for the reversal of bacterial resistance” (Bioorg Med Chem Lett, 2019).
Values after ≈ are worked out from the molar mass of the structure shown. Active and inactive are the calls of the source. The calls are words filed in the database; no cut-off is given here.

Assays:
[1] = Solubility of the compound in DMSO; assay type: physicochemical
[2] = target: T1, Multidrug efflux pump subunit AcrB (Escherichia coli (strain K12)) (UniProt P31224); experiment: Inhibition of AcrB in wild-type drug-resistant Escherichia coli […] assessed as potentiation of chloramphenicol-induced antimicrobial activity by measuring chloramphenicol MIC at 128 ug/ml by checkerboard titration method (Rvb =16 ug/ml)
T1 sequence (whole entry): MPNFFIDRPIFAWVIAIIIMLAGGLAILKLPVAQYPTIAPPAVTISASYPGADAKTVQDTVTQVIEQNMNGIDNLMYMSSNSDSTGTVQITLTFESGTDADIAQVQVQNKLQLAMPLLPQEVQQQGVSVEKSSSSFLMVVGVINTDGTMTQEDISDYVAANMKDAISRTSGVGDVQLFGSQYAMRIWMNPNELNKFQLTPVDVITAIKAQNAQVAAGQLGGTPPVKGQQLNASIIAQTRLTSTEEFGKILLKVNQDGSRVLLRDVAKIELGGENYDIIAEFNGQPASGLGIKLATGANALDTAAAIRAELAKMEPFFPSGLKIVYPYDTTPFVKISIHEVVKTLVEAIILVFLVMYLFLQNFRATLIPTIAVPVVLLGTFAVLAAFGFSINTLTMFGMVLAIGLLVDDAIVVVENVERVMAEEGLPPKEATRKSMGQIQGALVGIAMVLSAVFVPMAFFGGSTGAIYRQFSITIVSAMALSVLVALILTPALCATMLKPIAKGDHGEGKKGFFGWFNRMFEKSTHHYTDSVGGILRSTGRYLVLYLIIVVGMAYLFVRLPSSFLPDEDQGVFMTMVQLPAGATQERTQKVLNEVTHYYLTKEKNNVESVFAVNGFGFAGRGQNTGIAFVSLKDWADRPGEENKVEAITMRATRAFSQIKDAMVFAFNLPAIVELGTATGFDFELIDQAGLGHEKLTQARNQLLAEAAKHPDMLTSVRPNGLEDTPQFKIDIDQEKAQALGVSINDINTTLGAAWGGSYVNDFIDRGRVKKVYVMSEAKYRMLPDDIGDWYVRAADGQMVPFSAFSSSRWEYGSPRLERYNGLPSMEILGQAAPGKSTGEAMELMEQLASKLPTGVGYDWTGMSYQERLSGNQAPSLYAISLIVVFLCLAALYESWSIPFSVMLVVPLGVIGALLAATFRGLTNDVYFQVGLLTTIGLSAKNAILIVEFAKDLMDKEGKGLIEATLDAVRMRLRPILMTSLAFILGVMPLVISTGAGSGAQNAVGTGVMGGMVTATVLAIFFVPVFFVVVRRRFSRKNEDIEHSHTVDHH

[3] = target: T1, Multidrug efflux pump subunit AcrB (Escherichia coli (strain K12)); experiment: Inhibition of AcrB in wild-type drug-resistant Escherichia coli […] assessed as potentiation of levofloxacin-induced antimicrobial activity by measuring levofloxacin MIC at 128 ug/ml by checkerboard titration method (reference value: 0.063 ug/ml)
[4] = target: T1, Multidrug efflux pump subunit AcrB (Escherichia coli (strain K12)); experiment: Inhibition of AcrB in wild-type drug-resistant Escherichia coli […] assessed as potentiation of tetraphenyl phosphonium chloride-induced antimicrobial activity by measuring tetraphenyl phosphonium chloride MIC at 8 ug/ml by checkerboard titration method (reference value: 1024 ug/ml)
[5] = target: T1, Multidrug efflux pump subunit AcrB (Escherichia coli (strain K12)); experiment: Inhibition of AcrB in wild-type drug-resistant Escherichia coli […] assessed as potentiation of tetraphenyl phosphonium chloride-induced antimicrobial activity by measuring tetraphenyl phosphonium chloride MIC at 128 ug/ml by checkerboard titration method (reference value: 1024 ug/ml)
[6] = target: T1, Multidrug efflux pump subunit AcrB (Escherichia coli (strain K12)); experiment: Inhibition of AcrB in wild-type drug-resistant Escherichia coli […] assessed as potentiation of levofloxacin-induced antimicrobial activity by measuring levofloxacin MIC at 32 ug/ml by checkerboard titration method (reference value: 0.063 ug/ml)
[7] = target: T1, Multidrug efflux pump subunit AcrB (Escherichia coli (strain K12)); experiment: Inhibition of AcrB in wild-type drug-resistant Escherichia coli […] assessed as potentiation of chloramphenicol-induced antimicrobial activity by measuring chloramphenicol MIC at 8 ug/ml by checkerboard titration method (Rvb =16 ug/ml)
[8] = target: T1, Multidrug efflux pump subunit AcrB (Escherichia coli (strain K12)); experiment: Inhibition of AcrB in wild-type drug-resistant Escherichia coli […] assessed as potentiation of erythromycin-induced antimicrobial activity by measuring erythromycin MIC at 32 ug/ml by checkerboard titration method (reference value: 64 ug/ml)
Escherichia coli [9] = experiment: Toxicity against AcrB deficient Escherichia coli AcrB lacking at 128 ug/ml; assay type: organism-based; conditions: in vivo
How it was run: (§1)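 MIC determination against wild-type resistant E. coli BW25113 and an isogenic acrB-deleted strain; highest concentration tested 128 mg/L.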

[10] = target: T1, Multidrug efflux pump subunit AcrB (Escherichia coli (strain K12)); experiment: Inhibition of AcrB in wild-type drug-resistant Escherichia coli […] assessed as potentiation of levofloxacin-induced antimicrobial activity by measuring levofloxacin MIC at 16 ug/ml by checkerboard titration method (reference value: 0.063 ug/ml)
Escherichia coli [11] = experiment: Toxicity against wild-type drug-resistant Escherichia coli […] at 128 ug/ml; assay type: organism-based; conditions: in vivo; how it was run: as §1
[12] = target: T1, Multidrug efflux pump subunit AcrB (Escherichia coli (strain K12)); experiment: Inhibition of AcrB in wild-type drug-resistant Escherichia coli […] assessed as potentiation of levofloxacin-induced antimicrobial activity by measuring levofloxacin MIC at 64 ug/ml by checkerboard titration method (reference value: 0.063 ug/ml)
[13] = target: T1, Multidrug efflux pump subunit AcrB (Escherichia coli (strain K12)); experiment: Inhibition of AcrB in wild-type drug-resistant Escherichia coli […] assessed as potentiation of tetraphenyl phosphonium chloride-induced antimicrobial activity by measuring tetraphenyl phosphonium chloride MIC at 64 ug/ml by checkerboard titration method (reference value: 1024 ug/ml)
[14] = target: T1, Multidrug efflux pump subunit AcrB (Escherichia coli (strain K12)); experiment: Inhibition of AcrB in wild-type drug-resistant Escherichia coli BW2113 assessed as potentiation of chloramphenicol-induced antimicrobial activity by measuring chloramphenicol MIC at 16 ug/ml by checkerboard titration method (Rvb =16 ug/ml)
[15] = target: T1, Multidrug efflux pump subunit AcrB (Escherichia coli (strain K12)); experiment: Inhibition of AcrB in wild-type drug-resistant Escherichia coli […] assessed as potentiation of tetraphenyl phosphonium chloride-induced antimicrobial activity by measuring tetraphenyl phosphonium chloride MIC at 32 ug/ml by checkerboard titration method (reference value: 1024 ug/ml)
[16] = target: T1, Multidrug efflux pump subunit AcrB (Escherichia coli (strain K12)); experiment: Inhibition of AcrB in wild-type drug-resistant Escherichia coli […] assessed as potentiation of erythromycin-induced antimicrobial activity by measuring erythromycin MIC at 16 ug/ml by checkerboard titration method (reference value: 64 ug/ml)
[17] = target: T1, Multidrug efflux pump subunit AcrB (Escherichia coli (strain K12)); experiment: Inhibition of AcrB in wild-type drug-resistant Escherichia coli […] assessed as potentiation of erythromycin-induced antimicrobial activity by measuring erythromycin MIC at 128 ug/ml by checkerboard titration method (reference value: 64 ug/ml)
[18] = target: T1, Multidrug efflux pump subunit AcrB (Escherichia coli (strain K12)); experiment: Inhibition of AcrB in wild-type drug-resistant Escherichia coli […] assessed as potentiation of tetraphenyl phosphonium chloride-induced antimicrobial activity by measuring tetraphenyl phosphonium chloride MIC at 16 ug/ml by checkerboard titration method (reference value: 1024 ug/ml)
[19] = target: T1, Multidrug efflux pump subunit AcrB (Escherichia coli (strain K12)); experiment: Inhibition of AcrB in wild-type drug-resistant Escherichia coli […] assessed as potentiation of erythromycin-induced antimicrobial activity by measuring erythromycin MIC at 64 ug/ml by checkerboard titration method (reference value: 64 ug/ml)
[20] = target: T1, Multidrug efflux pump subunit AcrB (Escherichia coli (strain K12)); experiment: Inhibition of AcrB in wild-type drug-resistant Escherichia coli […] assessed as potentiation of levofloxacin-induced antimicrobial activity by measuring levofloxacin MIC at 8 ug/ml by checkerboard titration method (reference value: 0.063 ug/ml)
[21] = target: T1, Multidrug efflux pump subunit AcrB (Escherichia coli (strain K12)); experiment: Inhibition of AcrB in wild-type drug-resistant Escherichia coli […] assessed as potentiation of chloramphenicol-induced antimicrobial activity by measuring chloramphenicol MIC at 32 ug/ml by checkerboard titration method (Rvb =16 ug/ml)
[22] = target: T1, Multidrug efflux pump subunit AcrB (Escherichia coli (strain K12)); experiment: Inhibition of AcrB in wild-type drug-resistant Escherichia coli […] assessed as potentiation of chloramphenicol-induced antimicrobial activity by measuring chloramphenicol MIC at 64 ug/ml by checkerboard titration method (Rvb =16 ug/ml)
[23] = target: T1, Multidrug efflux pump subunit AcrB (Escherichia coli (strain K12)); experiment: Inhibition of AcrB in wild-type drug-resistant Escherichia coli […] assessed as potentiation of erythromycin-induced antimicrobial activity by measuring erythromycin MIC at 8 ug/ml by checkerboard titration method (reference value: 64 ug/ml)
Escherichia coli [24] = experiment: Antimicrobial activity against AcrB deficient Escherichia coli; assay type: functional
[25] = target: T1, Multidrug efflux pump subunit AcrB (Escherichia coli (strain K12)); experiment: Inhibition of AcrB in wild-type drug-resistant Escherichia coli […] assessed as reduction in glucose-induced nile red efflux at 200 uM by fluorescence assay
How it was run: (§2)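 E. coli cells (wild-type resistant with active pump, acrB-deleted, or wild-type plus compound) preloaded with Nile Red before fluorescence recording. Efflux triggered at 100 s by adding 0.2% glucose. Fluorescence traces followed; experiments with different cell batches on three different days.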

Escherichia coli [26] = experiment: Induction of Escherichia coli outer membrane permeabilization assessed as increase in nitrocefin hydrolysis at 128 ug/ml by spectroscopic method; assay type: organism-based
[27] = target: T1, Multidrug efflux pump subunit AcrB (Escherichia coli (strain K12)); experiment: Inhibition of AcrB in wild-type drug-resistant Escherichia coli […] assessed as reduction in glucose-induced nile red efflux at 500 uM by fluorescence assay; how it was run: as §2

COc1cccc2cc3c(cc12)C(=O)N(CCc1ccc(F)cc1)C3=O
solubility [1]: Insoluble

COc1cccc(N2C(=O)c3cc4cccc(OC)c4cc3C2=O)c1
solubility [1]: Insoluble

COc1cccc2cc3c(cc12)C(=O)N(Cc1ccc(F)cc1)C3=O
solubility [1]: Insoluble

COc1cccc2cc3c(cc12)C(=O)N(CCc1ccccc1Cl)C3=O
solubility [1]: Insoluble

COc1cccc2cc3c(cc12)C(=O)N(Cc1ccccc1Cl)C3=O
MIC [2]: 16 µg/mL | MIC [3]: 0.063 µg/mL | MIC [4]: 1020 µg/mL | MIC [5]: 512 µg/mL | MIC [6]: 0.063 µg/mL | MIC [7]: 16 µg/mL | MIC [8]: 64 µg/mL | Activity (Escherichia coli [9]): Non-Toxic | MIC [10]: 0.063 µg/mL | Activity (Escherichia coli [11]): Non-Toxic | MIC [12]: 0.063 µg/mL | MIC [13]: 1020 µg/mL | MIC [14]: 16 µg/mL | MIC [15]: 1020 µg/mL | MIC [16]: 64 µg/mL | MIC [17]: 32 µg/mL | MIC [18]: 1020 µg/mL | MIC [19]: 64 µg/mL | MIC [20]: 0.063 µg/mL | MIC [21]: 16 µg/mL | MIC [22]: 16 µg/mL | MIC [23]: 64 µg/mL

COc1ccccc1N1C(=O)c2cc3cccc(OC)c3cc2C1=O
solubility [1]: Insoluble

CCCCc1ccc(N2C(=O)c3cc4cccc(OC)c4cc3C2=O)cc1
solubility [1]: Insoluble

CC[C@H]1OC(=O)[C@H](C)[C@@H](O[C@H]2C[C@@](C)(OC)[C@@H](O)[C@H](C)O2)[C@H](C)[C@@H](O[C@@H]2O[C@H](C)C[C@H](N(C)C)[C@H]2O)[C@](C)(O)C[C@@H](C)C(=O)[C@H](C)[C@@H](O)[C@]1(C)O [ERYTHROMYCIN]
MIC (Escherichia coli [24]): 64 µg/mL (≈ 87.2 µM)

COc1cccc2cc3c(cc12)C(=O)N(Cc1ccc(Cl)cc1)C3=O
solubility [1]: Insoluble

COc1cccc2cc3c(cc12)C(=O)N(c1ccc(C(C)C)cc1)C3=O
solubility [1]: Insoluble

COc1cccc2cc3c(cc12)C(=O)N(c1ccccc1C(F)(F)F)C3=O
solubility [1]: Insoluble

COc1cccc2cc3c(cc12)C(=O)N(C(C)(C)C)C3=O
MIC [2]: 16 µg/mL | MIC [3]: 0.063 µg/mL | MIC [4]: 1020 µg/mL | MIC [5]: 512 µg/mL | MIC [6]: 0.063 µg/mL | MIC [7]: 16 µg/mL | MIC [8]: 64 µg/mL | Activity (Escherichia coli [9]): Non-Toxic | MIC [10]: 0.063 µg/mL | inhibition [25]: Active | Activity (Escherichia coli [11]): Non-Toxic | Activity (Escherichia coli [26]): Non-Toxic | MIC [12]: 0.063 µg/mL | MIC [13]: 1020 µg/mL | MIC [14]: 16 µg/mL | MIC [15]: 1020 µg/mL | MIC [16]: 64 µg/mL | MIC [17]: 32 µg/mL | MIC [18]: 1020 µg/mL | inhibition [27]: 100% | MIC [19]: 32 µg/mL | MIC [20]: 0.063 µg/mL | MIC [21]: 16 µg/mL | MIC [22]: 16 µg/mL | MIC [23]: 64 µg/mL

[Cl-].c1ccc([P+](c2ccccc2)(c2ccccc2)c2ccccc2)cc1 [TETRAPHENYLPHOSPHONIUM CHLORIDE]
MIC (Escherichia coli [24]): 32 µg/mL

COc1cccc2cc3c(cc12)C(=O)N(Cc1ccc(C)cc1)C3=O
solubility [1]: Insoluble

COc1cccc2cc3c(cc12)C(=O)N(c1cccc(C)c1)C3=O
solubility [1]: Insoluble

C[C@H]1COc2c(N3CCN(C)CC3)c(F)cc3c(=O)c(C(=O)O)cn1c23.C[C@H]1COc2c(N3CCN(C)CC3)c(F)cc3c(=O)c(C(=O)O)cn1c23.O [LEVOFLOXACIN]
MIC (Escherichia coli [24]): 0.0039 µg/mL

CCc1ccc(N2C(=O)c3cc4cccc(OC)c4cc3C2=O)cc1
solubility [1]: Insoluble
